“Also recorded” adds a separate entry of the source.
Key:
[1] = system: basal cell carcinoma (BCC); experiment: antitumor activity in patients with BCC; assay type: in vivo, human
Summary of the method: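 Oral test compound, once daily in 28-day cycles, given as an outpatient, preceded by a single dose 7 days before cycle 1. BCC patients were dosed at 130 or 160 mg. Evaluable meant more than one dose plus a post-baseline clinical or RECIST 1.0 assessment. Treatment continued until progression, unacceptable adverse events or withdrawal.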

[2] = system: Gli-1 mRNA; experiment: pharmacodynamics: Gli-1 expression in skin and tumor biopsies; assay type: in vivo, human
Summary of the method: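 Normal skin was biopsied before treatment and 3 weeks into cycle 1 of once-daily oral dosing. RNA was extracted and Gli-1 mRNA measured by RT-PCR. In the biopsy cohort, accessible tumours were sampled at the same time points (baseline cycle 1 day −7; cycle 1 day 22). Gli-1 IHC scored stromal versus epithelial nuclear staining.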

[3] = system: SCLC tumors; conditions: cited from earlier work
[4] = phase I dose escalation: DLTs, MTD and treatment-emergent adverse events; assay type: in vivo, human
[5] = 28 evaluable vismodegib-naïve BCC patients

Compound: CC1=C2C[C@H]3[C@@H](CC[C@@H]4C[C@H](NS(C)(=O)=O)CC[C@@]43C)[C@@H]2CC[C@@]2(C1)O[C@@H]1C[C@H](C)CN[C@H]1[C@H]2C [IPI-926]
- complete response (CR) [1, 5]: 2 patients
- partial response (PR) [1, 5]: 6 patients
- patients with objective response [1, 5]: Eight
- patients showing a response ([1]; HhP inhibitor-naïve evaluable BCC patients, doses ≥130 mg): 8 of 28
- difference in efficacy between the 130- and 160-mg dose levels ([1]; full BCC cohort (N = 39)): no apparent difference in efficacy
- objective responses ([1]; nine BCC patients previously treated with vismodegib): no objective responses
- patients with a decrease in Gli-1 transcript level in normal skin biopsies ([2]; 48 of 65 patients, after 21 days of treatment): 74%
- Gli-1 transcript reduction in stroma (LCM quantitative RT-PCR) ([2]; rectal adenocarcinoma patient biopsy, cycle 1, day 22 vs baseline): about 7 fold
- Gli-1 stromal staining (IHC) ([2]; rectal adenocarcinoma posttreatment biopsy, cycle 1, day 22): reduced Gli-1 stromal staining
- regrowth of SCLC tumors following chemotherapy [3]: delays regrowth
- DLTs per total patients treated ([4]; 20 mg QD): 0/1
- DLTs per total patients treated ([4]; 30 mg QD): 0/1
- DLTs per total patients treated ([4]; 40 mg QD): 0/1
- DLTs per total patients treated ([4]; 60 mg QD): 0/1
- DLTs per total patients treated ([4]; 90 mg QD): 0/1
- ALT elevation (lab), treatment-emergent adverse event ([4]; 130 mg (n = 56), Grade 1–2): 40 (71) n (%)
- AST elevation (lab), treatment-emergent adverse event ([4]; 130 mg (n = 56), Grade 1–2): 41 (73) n (%)
- Alopecia, treatment-emergent adverse event ([4]; 130 mg (n = 56), Grade 1–2): 17 (30) n (%)
- Decreased appetite, treatment-emergent adverse event ([4]; 130 mg (n = 56), Grade 1–2): 12 (21) n (%)
- Diarrhea, treatment-emergent adverse event ([4]; 130 mg (n = 56), Grade 1–2): 15 (27) n (%)
- Dysgeusia, treatment-emergent adverse event ([4]; 130 mg (n = 56), Grade 1–2): 6 (11) n (%)
- Fatigue, treatment-emergent adverse event ([4]; 130 mg (n = 56), Grade 1–2): 29 (52) n (%)
- Muscle spasms, treatment-emergent adverse event ([4]; 130 mg (n = 56), Grade 1–2): 11 (20) n (%)
- Nausea, treatment-emergent adverse event ([4]; 130 mg (n = 56), Grade 1–2): 23 (41) n (%)
- Thrombocytopenia (lab), treatment-emergent adverse event ([4]; 130 mg (n = 56), Grade 1–2): 12 (21) n (%)
- Vomiting, treatment-emergent adverse event ([4]; 130 mg (n = 56), Grade 1–2): 11 (20) n (%)
- ALT elevation (lab), treatment-emergent adverse event ([4]; 130 mg (n = 56), Grade ≥3): 4 (7) n (%)
- AST elevation (lab), treatment-emergent adverse event ([4]; 130 mg (n = 56), Grade ≥3): 2 (4) n (%)
- Alopecia, treatment-emergent adverse event ([4]; 130 mg (n = 56), Grade ≥3): 0 (0) n (%)
- Decreased appetite, treatment-emergent adverse event ([4]; 130 mg (n = 56), Grade ≥3): 0 (0) n (%)
- Diarrhea, treatment-emergent adverse event ([4]; 130 mg (n = 56), Grade ≥3): 0 (0) n (%)
- Dysgeusia, treatment-emergent adverse event ([4]; 130 mg (n = 56), Grade ≥3): 1 (2) n (%)
- Fatigue, treatment-emergent adverse event ([4]; 130 mg (n = 56), Grade ≥3): 3 (5) n (%)
- Hemoglobin (lab), treatment-emergent adverse event ([4]; 130 mg (n = 56), Grade ≥3): 2 (4) n (%)
- Muscle spasms, treatment-emergent adverse event ([4]; 130 mg (n = 56), Grade ≥3): 1 (2) n (%)
- Nausea, treatment-emergent adverse event ([4]; 130 mg (n = 56), Grade ≥3): 0 (0) n (%)
- Thrombocytopenia (lab), treatment-emergent adverse event ([4]; 130 mg (n = 56), Grade ≥3): 3 (5) n (%)
- Vomiting, treatment-emergent adverse event ([4]; 130 mg (n = 56), Grade ≥3): 0 (0) n (%)
- DLTs per total patients treated ([4]; 130 mg QD): 0/56
- ALT elevation (lab), treatment-emergent adverse event ([4]; 160 mg (n = 18), Grade 1–2): 10 (55) n (%)
- AST elevation (lab), treatment-emergent adverse event ([4]; 160 mg (n = 18), Grade 1–2): 14 (78) n (%)
- Alopecia, treatment-emergent adverse event ([4]; 160 mg (n = 18), Grade 1–2): 4 (22) n (%)
- Decreased appetite, treatment-emergent adverse event ([4]; 160 mg (n = 18), Grade 1–2): 5 (28) n (%)
- Diarrhea, treatment-emergent adverse event ([4]; 160 mg (n = 18), Grade 1–2): 2 (11) n (%)
- Dysgeusia, treatment-emergent adverse event ([4]; 160 mg (n = 18), Grade 1–2): 4 (22) n (%)
- Fatigue, treatment-emergent adverse event ([4]; 160 mg (n = 18), Grade 1–2): 8 (44) n (%)
- Hemoglobin (lab), treatment-emergent adverse event ([4]; 160 mg (n = 18), Grade 1–2): 12 (66) n (%)
- Muscle spasms, treatment-emergent adverse event ([4]; 160 mg (n = 18), Grade 1–2): 6 (33) n (%)
- Nausea, treatment-emergent adverse event ([4]; 160 mg (n = 18), Grade 1–2): 6 (33) n (%)
- Thrombocytopenia (lab), treatment-emergent adverse event ([4]; 160 mg (n = 18), Grade 1–2): 4 (22) n (%)
- Vomiting, treatment-emergent adverse event ([4]; 160 mg (n = 18), Grade 1–2): 6 (33) n (%)
- ALT elevation (lab), treatment-emergent adverse event ([4]; 160 mg (n = 18), Grade ≥3): 5 (28) n (%)
- AST elevation (lab), treatment-emergent adverse event ([4]; 160 mg (n = 18), Grade ≥3): 2 (11) n (%)
- Alopecia, treatment-emergent adverse event ([4]; 160 mg (n = 18), Grade ≥3): 0 (0) n (%)
- Decreased appetite, treatment-emergent adverse event ([4]; 160 mg (n = 18), Grade ≥3): 0 (0) n (%)
- Diarrhea, treatment-emergent adverse event ([4]; 160 mg (n = 18), Grade ≥3): 1 (6) n (%)
- Dysgeusia, treatment-emergent adverse event ([4]; 160 mg (n = 18), Grade ≥3): 1 (6) n (%)
- Fatigue, treatment-emergent adverse event ([4]; 160 mg (n = 18), Grade ≥3): 3 (17) n (%)
- Hemoglobin (lab), treatment-emergent adverse event ([4]; 160 mg (n = 18), Grade ≥3): 1 (6) n (%)
- Muscle spasms, treatment-emergent adverse event ([4]; 160 mg (n = 18), Grade ≥3): 0 (0) n (%)
- Nausea, treatment-emergent adverse event ([4]; 160 mg (n = 18), Grade ≥3): 0 (0) n (%)
- Thrombocytopenia (lab), treatment-emergent adverse event ([4]; 160 mg (n = 18), Grade ≥3): 0 (0) n (%)
- Vomiting, treatment-emergent adverse event ([4]; 160 mg (n = 18), Grade ≥3): 0 (0) n (%)
- DLT description ([4]; 160 mg QD): Grade 3 AST and ALT elevation
- patients with DLT (grade 3 ALT and grade 3 AST elevation) ([4]; 160 mg QD): 1 of 6
- DLTs per total patients treated ([4]; 160 mg QD (dose selected for phase II)): 1/18
- patients with ≥grade 3 ALT elevations ([4]; 160 mg QD, the MTD): 28%
- patients with ≥grade 3 AST elevations ([4]; 160 mg QD, the MTD): 11%
- DLT description ([4]; 180 mg QD): Grade 3 fatigue and anorexia; also recorded: Grade 3 AST and ALT elevation
- DLTs per total patients treated ([4]; 180 mg QD (intolerable dose level)): 2/5
- patients who experienced DLTs ([4]; 180 mg QD, modified DLT criteria): 2 patients
- DLT description ([4]; 200 mg QD): Grade 3 AST elevation; also recorded: Grade 3 ALT elevation
- patients with adverse events that met DLT criteria ([4]; 200 mg QD): 2 patients
- DLTs per total patients treated ([4]; 200 mg QD (intolerable dose level)): 2/3
- DLT description ([4]; 210 mg QD): Grade 3 AST and ALT elevation; also recorded: Grade 2 ALT elevation and hyperbilirubinemia
- DLTs per total patients treated ([4]; 210 mg QD (intolerable dose level)): 2/7
